Results taken from ChEMBL document CHEMBL4257486, “A novel allosteric inhibitor that prevents IKKβ activation” (Medchemcomm, 2018).
Activity calls are given as the source filed them. The calls are words filed in the database; no cut-off is given here.

Key:
[1] = target: T1, Inhibitor of nuclear factor kappa-B kinase subunit beta (Homo sapiens) (UniProt O14920); experiment: Inhibition of IKKbeta in human SK-N-AS cells expressing red fluorescent protein fused NFkappaB/p65 (unknown origin) assessed as reduction in TNFalpha-induced NFkappaB/p65 nuclear translocation at 50 uM pre-incubated for 30 mins by flow cytometric analysis; assay type: cell-based
T1 sequence (whole entry): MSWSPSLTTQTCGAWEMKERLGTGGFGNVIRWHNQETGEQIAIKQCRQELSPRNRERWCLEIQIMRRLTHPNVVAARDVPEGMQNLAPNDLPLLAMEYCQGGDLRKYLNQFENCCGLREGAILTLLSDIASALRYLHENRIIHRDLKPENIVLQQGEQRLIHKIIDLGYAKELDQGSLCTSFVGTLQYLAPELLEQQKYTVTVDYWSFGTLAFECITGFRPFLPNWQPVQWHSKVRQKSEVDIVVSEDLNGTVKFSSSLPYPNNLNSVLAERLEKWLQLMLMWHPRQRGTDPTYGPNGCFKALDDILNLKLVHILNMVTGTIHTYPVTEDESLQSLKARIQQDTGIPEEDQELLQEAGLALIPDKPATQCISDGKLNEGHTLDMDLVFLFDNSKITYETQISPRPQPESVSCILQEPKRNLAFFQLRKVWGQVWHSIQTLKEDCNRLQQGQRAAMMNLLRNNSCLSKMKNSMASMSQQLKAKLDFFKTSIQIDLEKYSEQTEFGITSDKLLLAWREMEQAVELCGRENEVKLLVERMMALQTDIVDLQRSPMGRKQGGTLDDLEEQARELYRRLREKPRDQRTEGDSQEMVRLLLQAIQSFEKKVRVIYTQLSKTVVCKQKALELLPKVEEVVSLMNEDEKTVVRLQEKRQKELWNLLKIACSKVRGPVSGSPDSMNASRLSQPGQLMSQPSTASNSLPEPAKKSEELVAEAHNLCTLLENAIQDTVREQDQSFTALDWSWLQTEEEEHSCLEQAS

[2] = target: T2, Tyrosine-protein kinase ITK/TSK (Homo sapiens) (UniProt Q08881); experiment: Inhibition of human Itk using myelin basic protein as substrate at 100 uM after 40 mins in presence of [gamma-33P-ATP] by scintillation counting analysis
T2 sequence (whole entry): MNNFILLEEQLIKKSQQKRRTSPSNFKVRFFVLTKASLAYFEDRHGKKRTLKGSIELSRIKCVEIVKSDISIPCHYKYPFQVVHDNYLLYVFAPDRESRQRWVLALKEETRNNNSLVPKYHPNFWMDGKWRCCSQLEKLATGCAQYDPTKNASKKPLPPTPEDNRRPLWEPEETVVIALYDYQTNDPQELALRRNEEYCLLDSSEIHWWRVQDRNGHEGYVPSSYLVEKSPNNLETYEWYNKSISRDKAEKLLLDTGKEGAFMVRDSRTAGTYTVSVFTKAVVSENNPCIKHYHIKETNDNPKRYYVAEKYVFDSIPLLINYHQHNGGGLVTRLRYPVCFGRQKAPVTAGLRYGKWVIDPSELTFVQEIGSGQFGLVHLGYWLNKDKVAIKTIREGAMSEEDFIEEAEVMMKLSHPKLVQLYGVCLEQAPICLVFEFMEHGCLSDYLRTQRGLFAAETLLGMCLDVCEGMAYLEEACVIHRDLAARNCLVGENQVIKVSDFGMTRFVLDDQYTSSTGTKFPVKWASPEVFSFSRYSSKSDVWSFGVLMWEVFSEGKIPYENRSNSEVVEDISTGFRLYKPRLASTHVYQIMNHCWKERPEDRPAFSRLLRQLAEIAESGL
Procedure, shortened: (§1)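 Radiometric [γ-33P]ATP assay (specific activity approx. 500 cpm/pmol) run by an outsourced service. Compound was added first from a 50x stock in DMSO, giving 2% DMSO final. Positive controls contained DMSO only; blanks used a reference inhibitor to set 0% activity. Reactions were started with MgATP mix, run 40 min at room temperature, and stopped with 3% phosphoric acid. They were spotted on P30 filtermat, washed in 75 mM phosphoric acid and methanol, and scintillation counted.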

[3] = target: Mitogen-activated protein kinase 14 (Homo sapiens) (UniProt Q16539); experiment: Inhibition of human SAPK2a using myelin basic protein as substrate at 100 uM after 40 mins in presence of [gamma-33P-ATP] by scintillation counting analysis; procedure, shortened: as §1
Chain of Mitogen-activated protein kinase 14 (Homo sapiens) (Q16539 whole entry): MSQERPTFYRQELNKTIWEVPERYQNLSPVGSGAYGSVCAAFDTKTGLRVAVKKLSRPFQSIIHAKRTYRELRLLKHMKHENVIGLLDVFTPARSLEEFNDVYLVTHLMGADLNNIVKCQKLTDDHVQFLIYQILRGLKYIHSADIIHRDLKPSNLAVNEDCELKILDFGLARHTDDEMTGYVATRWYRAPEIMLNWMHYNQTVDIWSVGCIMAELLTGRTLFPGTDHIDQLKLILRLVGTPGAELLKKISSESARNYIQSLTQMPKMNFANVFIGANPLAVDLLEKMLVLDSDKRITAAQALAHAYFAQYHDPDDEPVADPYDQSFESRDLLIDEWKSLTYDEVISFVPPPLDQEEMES

[4] = target: MAP kinase-activated protein kinase 2 (Homo sapiens) (UniProt P49137); experiment: Inhibition of human MAPKAPK2 using KKLNRTLSVA as substrate at 100 uM after 40 mins in presence of [gamma-33P-ATP] by scintillation counting analysis; procedure, shortened: as §1
Chain of MAP kinase-activated protein kinase 2 (Homo sapiens) (P49137 whole entry, looked up): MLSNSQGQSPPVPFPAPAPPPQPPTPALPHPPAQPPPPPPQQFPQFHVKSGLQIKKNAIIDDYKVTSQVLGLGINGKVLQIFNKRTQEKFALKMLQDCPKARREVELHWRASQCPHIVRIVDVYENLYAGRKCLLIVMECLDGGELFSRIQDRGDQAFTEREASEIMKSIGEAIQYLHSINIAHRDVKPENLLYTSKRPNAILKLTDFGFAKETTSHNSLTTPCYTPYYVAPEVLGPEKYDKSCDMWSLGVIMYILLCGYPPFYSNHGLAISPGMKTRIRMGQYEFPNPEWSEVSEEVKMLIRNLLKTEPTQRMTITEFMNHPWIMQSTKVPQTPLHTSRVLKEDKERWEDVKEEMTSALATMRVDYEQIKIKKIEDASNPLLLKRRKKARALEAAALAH

[5] = target: T3, Tyrosine-protein kinase JAK3 (Homo sapiens) (UniProt P52333); experiment: Inhibition of human JAK3 using GGEEEEYFELVKKKK as substrate at 100 uM after 40 mins in presence of [gamma-33P-ATP] by scintillation counting analysis; procedure, shortened: as §1
T3 sequence (whole entry): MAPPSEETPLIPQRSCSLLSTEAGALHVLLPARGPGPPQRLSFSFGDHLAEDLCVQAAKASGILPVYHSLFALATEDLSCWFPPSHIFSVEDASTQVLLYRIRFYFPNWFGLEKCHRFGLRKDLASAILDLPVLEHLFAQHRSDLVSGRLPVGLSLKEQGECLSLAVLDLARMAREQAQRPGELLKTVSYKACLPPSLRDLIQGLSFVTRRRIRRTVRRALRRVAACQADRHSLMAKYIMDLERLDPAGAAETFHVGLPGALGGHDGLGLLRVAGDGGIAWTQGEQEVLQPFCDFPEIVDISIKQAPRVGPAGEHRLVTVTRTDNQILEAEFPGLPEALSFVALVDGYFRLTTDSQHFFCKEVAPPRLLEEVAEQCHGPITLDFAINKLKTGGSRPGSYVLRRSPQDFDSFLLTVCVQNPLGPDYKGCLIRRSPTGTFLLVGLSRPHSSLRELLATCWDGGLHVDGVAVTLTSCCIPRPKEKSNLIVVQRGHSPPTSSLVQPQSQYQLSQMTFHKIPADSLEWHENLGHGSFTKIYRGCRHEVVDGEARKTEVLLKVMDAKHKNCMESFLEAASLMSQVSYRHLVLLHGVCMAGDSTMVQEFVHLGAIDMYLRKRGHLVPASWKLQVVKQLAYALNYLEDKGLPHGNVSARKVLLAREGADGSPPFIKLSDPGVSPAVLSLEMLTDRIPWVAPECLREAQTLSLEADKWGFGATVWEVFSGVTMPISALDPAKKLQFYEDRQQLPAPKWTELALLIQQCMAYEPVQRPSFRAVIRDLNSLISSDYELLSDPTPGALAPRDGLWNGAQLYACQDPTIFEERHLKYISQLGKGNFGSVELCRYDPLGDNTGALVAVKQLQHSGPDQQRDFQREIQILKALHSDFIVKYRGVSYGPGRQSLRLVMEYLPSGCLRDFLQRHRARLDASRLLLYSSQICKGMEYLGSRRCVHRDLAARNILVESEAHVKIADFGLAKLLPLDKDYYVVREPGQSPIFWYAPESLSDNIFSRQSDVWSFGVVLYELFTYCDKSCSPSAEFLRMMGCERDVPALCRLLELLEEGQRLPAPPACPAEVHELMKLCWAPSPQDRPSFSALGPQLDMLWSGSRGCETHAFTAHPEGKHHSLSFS

- inhibition [1]: Active
- inhibition [2]: inactive
- inhibition [3]: inactive
- inhibition [4]: inactive
- inhibition [5]: inactive
Compound: CCOc1c(S(=O)(=O)NC2CC(C)(C)NC(C)(C)C2)ccc(Cl)c1Cl
